Measurements reported in ChEMBL document CHEMBL1124186, “Synthesis and evaluation of tylosin-related macrolides modified at the aldehyde function: a new series of orally effective antibiotics” (1988).
≈ marks a conversion by molar mass, not a printed value.

Columns and labels:
Bacteroides fragilis [1] = assay: In vitro antimicrobial activity against anaerobic bacteria bacteroides fragilis 111; assay type: functional
Bacteroides fragilis [2] = assay: In vitro antimicrobial activity against anaerobic bacteria bacteroides fragilis 1877; assay type: functional
Bacteroides fragilis [3] = assay: In vitro antimicrobial activity against anaerobic bacteria bacteroides fragilis 1936B,; assay type: functional
Eikenella corrodens = assay: In vitro antimicrobial activity against anaerobic bacteria bacteroides corrodens 1874; assay type: functional
Phocaeicola vulgatus = assay: In vitro antimicrobial activity against anaerobic bacteria bacteroides vulgatus 1211; assay type: functional
[4] = tested on: Prevotella melaninogenica; assay: In vitro antimicrobial activity against anaerobic bacteria bacteroides melaninogenicus 1856,; assay type: functional
[5] = tested on: Bacteroides thetaiotaomicron; assay: In vitro antimicrobial activity against anaerobic bacteria bacteroides thetaiotaomicron 1438; assay type: functional
Clostridioides difficile = assay: In vitro antimicrobial activity against anaerobic bacteria Clostridium difficile 2994; assay type: functional
Clostridium perfringens = assay: In vitro antimicrobial activity against anaerobic bacteria clostridium perfringens 81,; assay type: functional
Clostridium septicum = assay: In vitro antimicrobial activity against anaerobic bacteria clostridium septicum 1128; assay type: functional
Chlamydia trachomatis = assay: In vitro antimicrobial activity against chlamydia trachomatis.; assay type: functional
Fusobacterium = assay: In vitro antimicrobial activity against anaerobic bacteria fusobacterium symbiosum 1470; assay type: functional
Haemophilus influenzae [6] = assay: In vitro antimicrobial activity against aerobic bacteria Haemophilus influenzae 76; assay type: functional
Haemophilus influenzae [7] = assay: In vitro antimicrobial activity against aerobic bacteria Haemophilus influenzae MX366,; assay type: functional
Haemophilus influenzae [8] = assay: In vitro antimicrobial activity against Haemophilus influenzae.; assay type: functional
[9] = tested on: Haemophilus parainfluenzae; assay: In vitro antimicrobial activity against aerobic bacteria Haemophilus parainfluenzae 9796; assay type: functional
[10] = In vitro antimicrobial activity against anaerobic bacteria peptostreptococcus intermedius 1264; assay type: functional
[11] = tested on: Peptoniphilus asaccharolyticus; assay: In vitro antimicrobial activity against anaerobic bacteria peptococcus asaccharolyticus 1302; assay type: functional
Anaerococcus prevotii = assay: In vitro antimicrobial activity against anaerobic bacteria peptococcus prevoti 1281; assay type: functional
Cutibacterium acnes = assay: In vitro antimicrobial activity against anaerobic bacteria propionibacterium acnes 79; assay type: functional
Streptococcus [12] = assay: In vitro antimicrobial activity against aerobic bacteria Streptococcus B 8; assay type: functional
Streptococcus [13] = assay: In vitro antimicrobial activity against aerobic bacteria Streptococcus C 24; assay type: functional
Streptococcus [14] = assay: In vitro antimicrobial activity against aerobic bacteria Streptococcus D 8043; assay type: functional
Streptococcus [15] = assay: In vitro antimicrobial activity against aerobic bacteria Streptococcus D 9960; assay type: functional
Streptococcus [16] = assay: In vitro antimicrobial activity against aerobic bacteria Streptococcus G Kruder; assay type: functional; conditions: Streptococcus; read-out: MIC
[17] = tested on: Staphylococcus epidermidis; assay: In vitro antimicrobial activity against aerobic bacteria Streptococcus epi 270; assay type: functional
Staphylococcus aureus [18] = assay: In vitro antimicrobial activity against Staphylococcus aureus X1; assay type: functional
Staphylococcus aureus [19] = assay: In vitro antimicrobial activity against aerobic bacteria Staphylococcus aureus 513E; assay type: functional
Staphylococcus aureus [20] = assay: In vitro antimicrobial activity against aerobic bacteria Staphylococcus aureus V140,; assay type: functional
Staphylococcus aureus [21] = assay: In vitro antimicrobial activity against aerobic bacteria Staphylococcus aureus V41; assay type: functional
Staphylococcus aureus [22] = assay: In vitro antimicrobial activity against aerobic bacteria Staphylococcus aureus X400; assay type: functional
Streptococcus pyogenes [23] = assay: Effective dose against Streptococcus pyogenes C203 when administered orally; assay type: functional; conditions: po
Outline: (§1)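 Mouse protection test: infected mice were dosed twice, at 1 and 5 h postinfection, either subcutaneously or orally. […] The result is expressed as ED50 in mg/kg × 2.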

Streptococcus pyogenes [24] = assay: Effective dose against Streptococcus pyogenes C203 when administered sc; assay type: functional; outline: as §1
Streptococcus pneumoniae [25] = assay: In vitro antimicrobial activity against aerobic bacteria Streptococcus pneumoniae B1-438; assay type: functional, streptococcus pneum
Streptococcus pyogenes [26] = assay: In vivo effective dose against experimental infections in rodent caused by Streptococcus pyogenes C203 when administered sc; assay type: functional
Streptococcus sanguinis = assay: In vitro antimicrobial activity against aerobic bacteria Streptococcus sanguis MX132; assay type: functional
Streptococcus pneumoniae [27] = assay: In vitro antimicrobial activity against Streptococcus pneumoniae; assay type: functional
[28] = tested on: Staphylococcus epidermidis; assay: In vitro antimicrobial activity against Staphylococcus epidermidis EPI1; assay type: functional
[29] = tested on: Staphylococcus epidermidis; assay: In vitro antimicrobial activity against aerobic bacteria Streptococcus epi 222; assay type: functional
Enterococcus faecium = assay: In vitro antimicrobial activity against Streptococcus faecium X66; assay type: functional, streptococcus fae-cium
Streptococcus pyogenes [30] = assay: In vitro antimicrobial activity against Streptococcus pyogenes C203; assay type: functional
Streptococcus viridans = assay: In vitro antimicrobial activity against aerobic bacteria Streptococcus viridans 9943; assay type: functional
Streptococcus [31] = assay: In vitro antimicrobial activity against aerobic bacteria Streptococcus B 5; assay type: functional
Staphylococcus aureus [32] = assay: In vitro antimicrobial activity against aerobic bacteria Staphylococcus aureus V135; assay type: functional
Haemophilus influenzae [33] = assay: In vitro antimicrobial activity against aerobic bacteria Haemophilus influenzae 465; assay type: functional
[34] = tested on: Prevotella melaninogenica; assay: In vitro antimicrobial activity against anaerobic bacteria bacteroides melaninogenicus 2736; assay type: functional
[35] = tested on: Fusobacterium necrophorum; assay: In vitro antimicrobial activity against anaerobic bacteria usobacterium necrophorum 6054A; assay type: functional
Collinsella aerofaciens = assay: In vitro antimicrobial activity against anaerobic bacteria eubacterium aerofaciens 1235; assay type: functional
Streptococcus [36] = assay: In vitro antimicrobial activity against aerobic bacteria Streptococcus D 2041; assay type: functional
[37] = tested on: Peptostreptococcus anaerobius; assay: In vitro antimicrobial activity against anaerobic bacteria eubacterium peptostreptococcus anaerobius 1428,; assay type: functional
Streptococcus pyogenes [38] = assay: Antimicrobial activity against Streptococcus pyogenes C203; assay type: functional
Streptococcus pyogenes [39] = assay: In vivo effective dose against experimental infections in rodent caused by Streptococcus pyogenes C203 when administered orally; assay type: functional; conditions: po

SMILES: CC[C@H]1OC(=O)C[C@@H](O)[C@H](C)[C@@H](O[C@@H]2O[C@H](C)[C@@H](O)[C@H](N(C)C)[C@H]2O)[C@@H](CC=O)C[C@@H](C)C(=O)/C=C/C(C)=C/[C@@H]1CO
- MIC (Bacteroides fragilis [1]): 32 µg/mL (≈ 53.5 µM)
- MIC (Bacteroides fragilis [2]): 64 µg/mL (≈ 107 µM)
- MIC (Bacteroides fragilis [3]): 32 µg/mL (≈ 53.5 µM)
- MIC (Eikenella corrodens): 32 µg/mL (≈ 53.5 µM)
- MIC (Phocaeicola vulgatus): 32 µg/mL (≈ 53.5 µM)
- MIC [4]: 8 µg/mL (≈ 13.4 µM)
- MIC [5]: 128 µg/mL (≈ 214 µM)
- MIC (Clostridioides difficile): 4 µg/mL (≈ 6.69 µM)
- MIC (Clostridium perfringens): < 0.5 µg/mL
- MIC (Clostridium septicum): 4 µg/mL (≈ 6.69 µM)
- MIC (Chlamydia trachomatis): 0.5 µg/mL (≈ 0.836 µM)
- MIC (Fusobacterium): < 0.005 µg/mL
- MIC (Haemophilus influenzae [6]): 2 µg/mL (≈ 3.35 µM)
- MIC (Haemophilus influenzae [7]): 2 µg/mL (≈ 3.35 µM)
- MIC (Haemophilus influenzae [8]): 2 µg/mL (≈ 3.35 µM)
- MIC [9]: 4 µg/mL (≈ 6.69 µM)
- MIC [10]: 1 µg/mL (≈ 1.67 µM)
- MIC [11]: 2 µg/mL (≈ 3.35 µM)
- MIC (Anaerococcus prevotii): 16 µg/mL (≈ 26.8 µM)
- MIC (Cutibacterium acnes): 8 µg/mL (≈ 13.4 µM)
- MIC (Streptococcus [12]): 0.5 µg/mL (≈ 0.836 µM)
- MIC (Streptococcus [13]): 0.5 µg/mL (≈ 0.836 µM)
- MIC (Streptococcus [14]): 0.5 µg/mL (≈ 0.836 µM)
- MIC (Streptococcus [15]): 1 µg/mL (≈ 1.67 µM)
- MIC (Streptococcus [16]): 0.25 µg/mL (≈ 0.418 µM)
- MIC [17]: > 128 µg/mL
- MIC (Staphylococcus aureus [18]): 1 µg/mL (≈ 1.67 µM)
- MIC (Staphylococcus aureus [19]): 1 µg/mL (≈ 1.67 µM)
- MIC (Staphylococcus aureus [20]): 1 µg/mL (≈ 1.67 µM)
- MIC (Staphylococcus aureus [21]): 2 µg/mL (≈ 3.35 µM)
- MIC (Staphylococcus aureus [22]): 2 µg/mL (≈ 3.35 µM)
- ED50 (Streptococcus pyogenes [23]): 3.3 mg/kg
- ED50 (Streptococcus pyogenes [24]): 97 mg/kg
- MIC (Streptococcus pneumoniae [25]): > 128 µg/mL
- ED50 (Streptococcus pyogenes [26]): 3.9 mg/kg
- MIC (Streptococcus sanguinis): 0.25 µg/mL (≈ 0.418 µM)
- MIC (Streptococcus pneumoniae [27]): 0.25 µg/mL (≈ 0.418 µM)
- MIC [28]: 1 µg/mL (≈ 1.67 µM)
- MIC [29]: 0.25 µg/mL (≈ 0.418 µM)
- MIC (Enterococcus faecium): 1 µg/mL (≈ 1.67 µM)
- MIC (Streptococcus pyogenes [30]): 0.25 µg/mL (≈ 0.418 µM)
- MIC (Streptococcus viridans): > 128 µg/mL
- MIC (Streptococcus [31]): 1 µg/mL (≈ 1.67 µM)
- MIC (Staphylococcus aureus [32]): 1 µg/mL (≈ 1.67 µM)
- MIC (Haemophilus influenzae [33]): 4 µg/mL (≈ 6.69 µM)
- MIC [34]: 8 µg/mL (≈ 13.4 µM)
- MIC [35]: < 0.5 µg/mL
- MIC (Collinsella aerofaciens): < 0.5 µg/mL
- MIC (Streptococcus [36]): 0.5 µg/mL (≈ 0.836 µM)
- MIC [37]: 32 µg/mL (≈ 53.5 µM)
- MIC (Streptococcus pyogenes [38]): 0.25 µg/mL (≈ 0.418 µM)
- ED50 (Streptococcus pyogenes [39]): 102 mg/kg
